{"data": "Assay results of several laboratories", "observed": "cell growth or viability"}
{"Structure (SMILES)": "CC(=O)Nc1ccc(Oc2ccc(C(=O)C(Cl)Cl)cc2[N+](=O)[O-])cc1", "cell line": "NCI-H1650", "assay": "MTT", "setting": "2.5 µM", "quantity": "inhibition", "result": "97.6%"}
{"Structure (SMILES)": "COc1ccc(COC[C@@](O)(CNCc2ccc(F)cc2)[C@@H]2CC[C@@H](C)C[C@H]2OCc2ccc(OC)cc2)cc1", "cell line": "A2780", "assay": "MTT", "setting": "30 µM, 72 h", "quantity": "inhibition", "result": "100%"}
{"Structure (SMILES)": "COc1nc(NCc2cn(-c3ccc(NC(=O)c4ccc(Br)cc4)cc3)nn2)nc(OC)n1", "cell line": "Caco-2", "assay": "MTT", "setting": "72 h", "quantity": "IC50", "result": "689 nM"}
{"Structure (SMILES)": "C[C@@H]1CC[C@@H]([C@](C)(O)CNCc2ccccc2)[C@H](OCc2ccccc2)C1", "cell line": "A2780", "assay": "MTT", "setting": "30 µM, 72 h", "quantity": "inhibition", "result": "94.3%"}
{"Structure (SMILES)": "O=C(c1ccc(Oc2ccc(OCc3ccccc3)cc2)c([N+](=O)[O-])c1)C(Cl)Cl", "cell line": "NCI-H1650", "assay": "MTT", "setting": "2.5 µM", "quantity": "inhibition", "result": "96.9%"}
{"Structure (SMILES)": "C[C@@H]1CC[C@@H]([C@](O)(CNCc2ccccc2)COCc2ccccc2)[C@H](OCc2ccccc2)C1", "cell line": "A2780", "assay": "MTT", "setting": "10 µM, 72 h", "quantity": "inhibition", "result": "90.4%"}
{"Structure (SMILES)": "O=C(c1ccc(Oc2ccc3cc(Br)ccc3c2Cl)c([N+](=O)[O-])c1)C(Cl)Cl", "cell line": "NCI-H1650", "assay": "MTT", "setting": "2.5 µM", "quantity": "inhibition", "result": "97%"}
{"Structure (SMILES)": "COc1ccccc1CNC[C@@](C)(O)[C@@H]1CC[C@@H](C)C[C@H]1OCc1ccccc1", "cell line": "A2780", "assay": "MTT", "setting": "10 µM, 72 h", "quantity": "inhibition", "result": "58.5%"}
{"Structure (SMILES)": "NC(=O)COc1ccc(C(=O)C(Cl)Cl)cc1[N+](=O)[O-]", "cell line": "NCI-H1650", "assay": "MTT", "setting": "2.5 µM", "quantity": "inhibition", "result": "1.51%"}
{"Structure (SMILES)": "O=C(O)c1cccnc1Nc1cccc(C(F)(F)F)c1", "cell line": "NCI-H28", "assay": "CCK-8", "setting": "72 h", "quantity": "GI50", "result": "> 40000 nM"}
{"Structure (SMILES)": "COc1cccc2c1C(=O)c1c(O)c3c(c(O)c1C2=O)C[C@@](O)(C(=O)CO)C[C@@H]3O[C@H]1C[C@H](N)[C@H](O)[C@H](C)O1", "cell line": "Caco-2", "assay": "MTT", "setting": "6.25 µg/mL, 48 h, serum-free", "quantity": "viability", "result": "62.1%"}
{"Structure (SMILES)": "COc1nc(NCc2cn(-c3ccc(C(=O)Nc4ccc(Br)cc4)cc3)nn2)nc(OC)n1", "cell line": "Caco-2", "assay": "MTT", "setting": "72 h", "quantity": "IC50", "result": "674 nM"}
{"Structure (SMILES)": "O=C(c1ccc(Oc2ccc(-c3ccccc3)cc2)c([N+](=O)[O-])c1)C(Cl)Cl", "cell line": "NCI-H1650", "assay": "MTT", "setting": "2.5 µM", "quantity": "inhibition", "result": "97.5%"}
{"Structure (SMILES)": "C[C@@H]1CC[C@@H]([C@](O)(CNCc2ccccc2)COCc2ccc(F)cc2)[C@H](OCc2ccc(F)cc2)C1", "cell line": "A2780", "assay": "MTT", "setting": "10 µM, 72 h", "quantity": "inhibition", "result": "95.2%"}
{"Structure (SMILES)": "O=C1CC[C@@H](COc2ccc(C(=O)C(Cl)Cl)cc2[N+](=O)[O-])N1", "cell line": "NCI-H1650", "assay": "MTT", "setting": "2.5 µM", "quantity": "inhibition", "result": "29.8%"}
{"Structure (SMILES)": "COc1nc(NCc2cn(-c3ccc(C(=O)Nc4ccccc4)cc3)nn2)nc(OC)n1", "cell line": "Caco-2", "assay": "MTT", "setting": "72 h", "quantity": "IC50", "result": "208 nM"}
{"Structure (SMILES)": "C=C(F)C(=O)N1CCN(c2nc(OC[C@@H]3CCCN3C)nc3c2CCN(c2cccc4cccc(Cl)c24)C3)C[C@@H]1CC#N", "cell line": "UMUC3", "assay": "ATP luminescence", "setting": "3D culture", "quantity": "IC50", "result": "8.43 nM"}
{"Structure (SMILES)": "C=CC(=O)NC1CCN(c2ncc3ncnc(Nc4ccc(Oc5ccc6c(c5)ncn6C)c(C)c4)c3n2)CC1", "cell line": "LoVo", "quantity": "EC50", "result": "11.8 nM"}
{"Structure (SMILES)": "COc1ccc(C(=O)Nc2ccc(-n3cc(CNc4nc(OC)nc(OC)n4)nn3)cc2)cc1", "cell line": "Caco-2", "assay": "MTT", "setting": "72 h", "quantity": "IC50", "result": "722 nM"}
{"Structure (SMILES)": "C=CC(=O)c1cccnc1Nc1cccc(C(F)(F)F)c1", "cell line": "NCI-H28", "assay": "CCK-8", "setting": "72 h", "quantity": "GI50", "result": "5110 nM"}
{"Structure (SMILES)": "C[C@@H]1CC[C@@H]([C@](C)(O)CNCc2cccc(F)c2)[C@H](OCc2ccccc2)C1", "cell line": "A2780", "assay": "MTT", "setting": "30 µM, 72 h", "quantity": "inhibition", "result": "98.8%"}
{"Structure (SMILES)": "O=C(c1ccccc1)c1ccc(Oc2ccc(C(=O)C(Cl)Cl)cc2[N+](=O)[O-])cc1", "cell line": "NCI-H1650", "assay": "MTT", "setting": "2.5 µM", "quantity": "inhibition", "result": "96.5%"}
{"Structure (SMILES)": "C[C@@H]1CC[C@@H]([C@](C)(O)Cn2ccnc2)[C@H](OCc2ccccc2)C1", "cell line": "A2780", "assay": "MTT", "setting": "30 µM, 72 h", "quantity": "inhibition", "result": "39.5%"}
{"Structure (SMILES)": "O=C(c1ccc(Oc2ccc3c(c2)OCO3)c([N+](=O)[O-])c1)C(Cl)Cl", "cell line": "NCI-H1650", "assay": "MTT", "setting": "2.5 µM", "quantity": "inhibition", "result": "84.4%"}
{"Structure (SMILES)": "C[C@@H]1CC[C@@H]([C@](O)(CNCc2cccc3ccccc23)COCc2ccccc2)[C@H](OCc2ccccc2)C1", "cell line": "A2780", "assay": "MTT", "setting": "10 µM, 72 h", "quantity": "inhibition", "result": "90.7%"}
{"Structure (SMILES)": "O=C(NO)c1ccc(CNc2nc3cccc(-c4ccc5c(c4)OCO5)n3n2)cc1", "cell line": "HT-29", "assay": "SRB", "quantity": "GI50", "result": "510 nM"}
